IC50 data for 14 compounds are collected here from ChEMBL document CHEMBL1134552, “Synthesis of cytotoxic 6E-hydroximino-4-ene steroids: structure/activity studies” (J Med Chem, 2001).

Common to all, as to type: functional, cell-based
One experiment deals with A549. The experiment can be described thus: In vitro antitumor activity against A-549 tumor cells. The conditions noted are these: Homo sapiens. In outline:
(§1)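 Adherent lines (human lung A-549, colon HT-29, MEL-28) grown in EMEM/neaa with 5% FCS. Cells plated at 1×10^4 per well in 1 mL medium containing graded sample concentrations, with drug-free growth controls, in duplicate. Incubated 3 days at 37 °C, 5% CO2. Stained with 0.1% crystal violet, or trypsinized and Coulter-counted. IC50 taken from dose–response curves of growth relative to controls.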

The subject of a further experiment is HT-29. The experiment can be described thus: In vitro antitumor activity against HT-29 tumor cells. Particulars: Homo sapiens. In outline: as §1
The next experiment concerns SK-MEL-28. Put plainly: In vitro antitumor activity against MEL-28 tumor cells. The conditions noted are these: Homo sapiens. In short, it runs like this:
as §1

Another experiment relates to P388. The experiment can be described thus: In vitro antitumor activity against P-388 tumor cells. The conditions noted are these: Mus musculus. In outline:
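P-388 lymphoid neoplasm from DBA/2 mouse, grown in suspension in EMEM/neaa with 5% FCS. Seeded at 1×10^4 cells per well in 1 mL medium holding a range of sample concentrations, with drug-free controls, duplicate wells. Incubated 3 days at 37 °C, 5% CO2, 98% humidity. Cells counted by Coulter counter; IC50 read from dose–response curves of % growth versus untreated cultures.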

In brackets after ≈: the same amount, converted by molar mass.

Regarding `CC(C)CCCC(C)[C@H]1CCC2C3C/C(=N\O)C4=CC(=O)[C@H](O)C[C@]4(C)C3CC[C@@]21C` (stereo partly specified), the IC50 came to 0.125 µg/mL (≈ 0.291 µM) in the experiment with A549, 0.25 µg/mL (≈ 0.582 µM) in the experiment on HT-29, 0.125 µg/mL (≈ 0.291 µM) in the experiment on SK-MEL-28 and 0.25 µg/mL (≈ 0.582 µM) in the experiment on P388.

As to `CC(C)CCCC(C)[C@H]1CCC2C3C/C(=N\O)C4=CC(=O)[C@@H](O)C[C@]4(C)C3CC[C@@]21C` (stereo partly specified), the 50% inhibitory concentration (IC50) with A549 is 0.125 µg/mL (≈ 0.291 µM); in the experiment on HT-29, 0.25 µg/mL (≈ 0.582 µM); in the experiment on SK-MEL-28, 0.125 µg/mL (≈ 0.291 µM); in the experiment with P388 it was 0.25 µg/mL (≈ 0.582 µM).

As for `CC(C)CCCC(C)[C@H]1CCC2C3C/C(=N\O)C4=CC=CC[C@]4(C)C3CC[C@@]21C` (stereo partly specified), the IC50 in the experiment with A549, in the experiment on HT-29, in the experiment on SK-MEL-28 and in the experiment with P388 was 5 µg/mL (≈ 12.6 µM) throughout.

As for `CC(C)CCCC(C)[C@H]1CCC2C3C/C(=N\O)C4=CC(=O)C(O)=C[C@]4(C)C3CC[C@@]21C` (stereo partly specified), the IC50 with A549 turned out to be 0.125 µg/mL (≈ 0.292 µM); in the experiment with HT-29, 0.25 µg/mL (≈ 0.585 µM); in the experiment on SK-MEL-28, 0.125 µg/mL (≈ 0.292 µM); in the experiment with P388, 0.5 µg/mL (≈ 1.17 µM).

As to `C[C@]12CCC(=O)C=C1/C(=N/O)CC1C2CC[C@@]2(C)C1CC[C@@H]2O` (stereo partly specified), the IC50 in the experiment on A549, in the experiment with HT-29, in the experiment on SK-MEL-28 and with P388 was 5 µg/mL (≈ 15.8 µM) in each case.

Take `CC(C)CCC[C@@H](C)C1CCC2C3C/C(=N\O)C4=C[C@@H](O)CC[C@]4(C)C3CC[C@@]21C` (stereo partly specified): the IC50 in the experiment on A549, in the experiment on HT-29, in the experiment on SK-MEL-28 and with P388 was 10 µg/mL (≈ 24.1 µM) in each case.

Consider `CC(C)CCCC(C)[C@H]1CCC2C3C/C(=N\O)C4=C[C@@H](O)[C@@H](O)C[C@]4(C)C3CC[C@@]21C` (stereo partly specified), for which the IC50 in the experiment on A549, in the experiment with HT-29, with SK-MEL-28 and in the experiment with P388 was 1.25 µg/mL (≈ 2.9 µM) each time.

For `C[C@]12CCC(=O)C=C1/C(=N/O)CC1C2CC[C@]2(C)C(=O)CCC12` (stereo partly specified), the IC50 in the experiment with A549, in the experiment on HT-29, with SK-MEL-28 and in the experiment with P388 was 5 µg/mL (≈ 15.9 µM) in each case.

Take `CC(C)CCCC(C)[C@H]1CCC2C3C/C(=N\O)C4=CC(=O)CC[C@]4(C)C3CC[C@@]21C` (stereo partly specified): the IC50 with A549 was found to be 1.25 µg/mL (≈ 3.02 µM); in the experiment with HT-29 it was 1.25 µg/mL (≈ 3.02 µM); in the experiment on SK-MEL-28, 2.5 µg/mL (≈ 6.04 µM); in the experiment on P388, 1.25 µg/mL (≈ 3.02 µM).

For the compound `CC(C)CCCC(C)[C@H]1CCC2C3C/C(=N\O)C4=C[C@H](O)[C@H](O)C[C@]4(C)C3CC[C@@]21C` (stereo partly specified), the IC50 in the experiment with A549, in the experiment with HT-29, with SK-MEL-28 and in the experiment with P388 was 1.25 µg/mL (≈ 2.9 µM) each time.

In the case of `CC(C)[C@H](C)[C@@]1(C)C[C@@H]1[C@@H](C)C1CCC2C3C/C(=N\O)C4=CC(=O)CC[C@]4(C)C3CC[C@@]21C` (stereo partly specified), the IC50 with A549, in the experiment on HT-29, in the experiment with SK-MEL-28 and in the experiment on P388 was 5 µg/mL (≈ 11 µM) in each case.

With `CC[C@H](CCC(C)[C@H]1CCC2C3C/C(=N\O)C4=CC(=O)CC[C@]4(C)C3CC[C@@]21C)C(C)C` (stereo partly specified), the IC50 in the experiment on A549, in the experiment on HT-29, in the experiment on SK-MEL-28 and in the experiment on P388 was 10 µg/mL (≈ 22.6 µM) in each case.

As for `CC(C)[C@H](C)[C@@]1(C)C[C@@H]1[C@@H](C)C1CCC2C3C/C(=N\O)C4=C[C@@H](O)CC[C@]4(C)C3CC[C@@]21C` (stereo partly specified), the IC50 in the experiment with A549, in the experiment on HT-29, in the experiment on SK-MEL-28 and with P388 was 10 µg/mL (≈ 21.9 µM) throughout.

Consider `C[C@@]12CCCC1C1C/C(=N\O)C3=CC(=O)CC[C@]3(C)C1CC2` (stereo partly specified), for which the IC50 with A549, in the experiment on HT-29, in the experiment with SK-MEL-28 and with P388 was 5 µg/mL (≈ 16.6 µM) throughout.

Broadly, the IC50 is the concentration that gives 50% inhibition. A high value points to weaker potency.
